# High-throughput results deposited in PubChem BioAssay by Broad Institute.
# Only some compounds are listed: those with a hit (about 2.2% of all), similar ones and a draw of the others.
# rRNA inh HTS – reduced GFP signal of wild-type E. coli, primary screen, bacterial rRNA inhibitor project, GFP/RFP fluorescence, OD600, single point; hit rate 1.6% among 350,000; GFP signal change (wild-type ribosome), % (no concentration beside the values); E. coli WT GFP vs humanized-ribosome RFP mutants, 24 h; active compounds read low; DMSO median 0, no signal -100;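 active means significant combined selectivity score with lowered wild-type GFP, culture density cut under 30%, mutant RFP and density less affected; inactive means any of these conditions unmet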
# PDI turbidity – inhibitors of human PDI, primary screen, biochemical, turbidity, single point, plate reader; hit rate 0.052% among 350,000; PDI insulin aggregation turbidity, A650, 90 min; Protein disulfide-isomerase (Homo sapiens), P07237; inhibition, % at 10 µM; AID 588391, 2011;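 active means mean inhibition across replicates of 30% or more, whatever share of single replicates reach that level; inconclusive means mean inhibition below 30% while every single replicate reaches 30%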
# Target sequence (P07237 whole entry, looked up): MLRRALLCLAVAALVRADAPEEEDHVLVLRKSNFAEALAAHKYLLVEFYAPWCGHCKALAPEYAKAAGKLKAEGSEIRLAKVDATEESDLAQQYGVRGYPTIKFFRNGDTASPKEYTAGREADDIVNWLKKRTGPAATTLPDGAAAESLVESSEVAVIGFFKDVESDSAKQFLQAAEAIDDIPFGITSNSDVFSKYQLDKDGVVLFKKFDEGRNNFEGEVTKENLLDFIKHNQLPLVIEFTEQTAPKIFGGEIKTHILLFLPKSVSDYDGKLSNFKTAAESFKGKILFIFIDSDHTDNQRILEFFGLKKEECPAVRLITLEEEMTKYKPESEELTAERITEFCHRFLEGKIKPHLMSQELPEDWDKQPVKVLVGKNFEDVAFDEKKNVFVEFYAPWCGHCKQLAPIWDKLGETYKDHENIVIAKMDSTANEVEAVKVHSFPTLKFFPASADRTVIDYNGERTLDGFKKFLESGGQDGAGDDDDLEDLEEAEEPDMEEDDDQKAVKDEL
# HIV Env fusion – inhibitors of HIV-1 Env-driven cell-cell fusion, primary screen, HeLa-JRFL effector, CEM21 target cells, luciferase; hit rate 1.1% among 360,000; inhibition, % at 12.3 µM; AID 651610, 2012;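 active means mean replicate inhibition score of at least 50 and every replicate individually at or above 50; inconclusive means only one of the two criteria met; inactive means mean below 50 and not all replicates reaching 50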
# ERp5 inh – inhibitors of ERp5-driven insulin aggregation, primary screen, biochemical, turbidity, absorbance 650 nm, single point | 90 min | inhibition, % at 9.99 µM | Protein disulfide-isomerase A6 (Homo sapiens), Q15084 | hit rate 0.05% among 350,000;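 active means mean replicate inhibition above about 25%, with every replicate also reaching it, limit read from the data, passing the limit was not always enough; inconclusive means only one of those two criteria met; inactive means neither criterion met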
# PvdQ acylase – P. aeruginosa PvdQ acylase inhibitors, primary screen, biochemical, fluorescence, plate reader and imaging, single point; purified PvdQ acylase; inhibition, % at 10 µM; hit rate 0.063% among 340,000; AID 488965, 2010; in the data active means inhibition above about 30%, passing the limit was not always enough; inconclusive means no clear call, values can overlap the other calls
# FN deposit inh – inhibitors of fibronectin matrix deposition, primary screen, AH1F cells, Alexa488-fibronectin fluorescence, plate reader. AH1F fibroblasts, overnight. inhibition, % at 12.6 µM. hit rate 0.086% among 350,000;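 active means mean inhibition across replicates of 30% or more, regardless of how many single replicates reach that level; inconclusive means mean under 30% yet at least half of replicates reach 30%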
#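 Test system: AH1F fibroblast monolayer depositing Alexa488-labelled fibronectin into matrix. Input: 10000 cells per well. Technique: fluorescence, ex 485 nm, em 525 nm. Buffer or medium: DMEM plus 2% serum, read in PBS. Timing: 1 h cell adhesion before compound, then overnight fibronectin incubation. Compound: single dose, pinned. Read-out basis: inhibition from reduced deposited-fibronectin fluorescence.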
# AID977621 – growth inhibition of wild-type GFP E. coli, dose response, H69 mutant RFP, cherry-pick; shares compounds with rRNA inh HTS; E. coli wild-type GFP strain growth, fluorescence, 24 h; activity change, negative = inhibition at 50 µM; 1,900 tested, under 10 active; AID 977621, 2014;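 active means Wild-type ribosome reporter drop at least double the humanized mutant ribosome reporter drop, growth loss under a set limit; inconclusive means no clear call, values can overlap the other calls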;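 further: wild-type GFP and H69 mutant RFP strains grown together 50/50 in each well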
# AID977628 – E. coli growth inhibition, wild-type GFP versus h24 humanized RFP strain, dose response, h24 mutant RFP vs wild-type GFP, cherry-pick; shares compounds with rRNA inh HTS; E. coli WT GFP strain growth, fluorescence, 24 h; activity change, negative = inhibition at 50 µM; 1,900 tested, under 10 active; AID 977628, 2014;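 active means compound lowering the normal-ribosome reporter at least twice as much as the humanized-ribosome reporter, growth loss under a set limit; inconclusive means no clear call, values can overlap the other calls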;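 further: wild-type GFP and h24 humanized RFP strains co-cultured 1 to 1 per well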
# Hits are given with their value; i = inactive; ? = inconclusive; nt = not tested or not shown.
SMILES,rRNA inh HTS,PDI turbidity,HIV Env fusion,ERp5 inh,PvdQ acylase,FN deposit inh,AID977621,AID977628
COc1ccc(Cn2c(-c3ccc(OC)cc3)nc3ccccc32)cc1,i,i,nt,i,i,nt,nt,nt
CN(C)c1ccc(-c2nnn(CC(=O)Nc3ccccc3N3CCOCC3)n2)cc1,-16,i,nt,i,i,nt,i,i
CCCN(C)C[C@H]1OCCCC[C@H](C)Oc2ccc(NC(=O)c3ccccc3)cc2C(=O)N([C@@H](C)CO)C[C@H]1C,i,nt,i,i,nt,nt,nt,nt
CCc1ccc(C(=O)Nc2cccnc2Oc2ccc(Cl)cc2)cc1,-20.6,i,i,i,i,i,i,nt
COc1cc(NC(=O)CSc2nc(C)cs2)cc(OC)c1,-30,i,nt,i,i,nt,i,nt
Cc1ccc(S(=O)(=O)Nc2cccc3c2O[C@@H](CN(C)Cc2ccc(C(F)(F)F)cc2)[C@H](C)CN([C@H](C)CO)C3=O)cc1,i,nt,nt,i,nt,nt,nt,nt
Cc1[nH]n(-c2cccc(Cl)c2)c(=O)c1C=NCc1ccco1,i,i,i,i,i,i,nt,nt
CCCC(=O)Nc1ccc2c(c1)C(=O)N(C)C[C@@H](OC)[C@H](C)CN(Cc1ccccc1)[C@@H](C)CO2,i,nt,i,i,nt,i,nt,nt
CCCC(=O)Nc1cccc(C(=O)Nc2ccccc2OCC)c1,-27,nt,i,i,nt,i,i,i
O=C1c2ccccc2C(=O)N1CCc1c[nH]c2ccccc12,-21,i,i,i,i,i,i,nt
CCN(CC)C(=O)[C@H]1C[C@H](CC(=O)NCC23CC4CC(CC(C4)C2)C3)C(=O)N2CCc3c([nH]c4ccc(Cl)cc34)[C@]12C,i,i,64.9,i,i,i,nt,nt
O=C(Nc1ccc2c(c1)OCCO2)c1cccnc1Oc1ccc(Cl)cc1,-27.2,i,i,i,i,i,i,nt
C[C@@H]1CN([C@@H](C)CO)C(=O)Cc2cc(NS(=O)(=O)c3ccccc3)ccc2O[C@@H]1CN(C)Cc1ccc(Cl)c(Cl)c1,i,nt,i,i,nt,nt,nt,nt
Cc1noc(C)c1NC(=O)Nc1ccc2c(c1)C(=O)N([C@H](C)CO)C[C@H](C)[C@@H](CN(C)C(=O)Nc1ccc3c(c1)OCO3)OCCCC[C@H](C)O2,i,nt,i,i,nt,i,i,?
C/C=C/c1ccc2c(c1)O[C@H](CN(C)Cc1ccc(F)cc1)[C@H](C)CN([C@H](C)CO)S2(=O)=O,i,nt,i,?,nt,i,nt,nt
CC(=O)N1c2c(cc(Br)cc2S(=O)(=O)N2CCCCC2)CC1C (stereo unspecified),-19,i,i,?,i,i,nt,i
COc1ccccc1-c1ccc([C@H]2[C@H](CO)N(C(C)=O)C23CN(C(C)=O)C3)cc1,i,nt,nt,i,nt,nt,nt,nt
COc1ccc(-c2nc(C)ncc2-c2ccc(Cl)cc2)c(O)c1,i,i,i,i,i,i,nt,nt
C[C@H](CO)N1C[C@H](C)[C@H](CN(C)Cc2cccc(C(F)(F)F)c2)Oc2ncc(/C=C/c3ccccc3)cc2C1=O,i,nt,nt,i,nt,i,nt,nt
Cc1ccc(NS(=O)(=O)c2ccc3c(c2)NC(=O)CCS3)cc1F,i,i,i,i,i,i,nt,nt
C=CCNc1ccc2c(c1)OC[C@H](CC(C)C)NS2(=O)=O,-23,nt,i,i,nt,i,?,nt
Cc1ccc(-c2cc(C(=O)O)c3ccccc3n2)s1,i,i,i,i,i,i,nt,nt
C=CCN(CC=C)C(=O)c1ccc2nc(Cc3ccc(OC)c(OC)c3)oc2c1,-33,i,i,i,i,i,nt,?
O=C(NCCc1ccccc1)C1CCN(c2nc3ccccc3o2)CC1,i,i,nt,i,i,nt,nt,nt
Cc1ccnc(NC(=O)c2cccc(NC(=O)Cc3ccccc3)c2)c1,-31.5,i,i,i,i,i,nt,nt
CCOc1ccccc1/C=C/c1cc(C(=O)O)c2ccccc2n1,-23,i,i,i,i,i,i,nt
